Legend:
bovine Capthesin B = settings: read-out: bovine Cathepsin B IC50; cited from earlier work
plasmid (pBR322) DNA = test: Electrophoresis mobility shift assay with plasmid DNA; format: binding
[1] = system: human breast adenocarcinoma cell line MCF7; test: Cytotoxicity, MTT assay, MCF-7 cells; format: cell-based; settings: read-out: IC50 MCF-7, 24h incubation
Method in brief: (§1)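 Cells were kindly donated by a university culture unit. They were grown in DMEM with 10% FBS and 1% penicillin/streptomycin/amphotericin B at 37°C and 5% CO2. Monolayers (~5×10^4) were grown 72 h, then exposed 24 h to test compound (0–100 μM; diluted from fresh DMSO stock; final DMSO ≤0.6% v/v). MTT was added for 3.5 h, formazan dissolved in DMSO, and A570 read (690 nm background). IC50 is mean ±SE of three experiments, triplicate microcultures.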

[2] = system: human cervical carcinoma cell line HeLa; test: Cytotoxicity, MTT assay, HeLa cells; format: cell-based; settings: read-out: IC50 HeLa, 24h incubation, 1% DMSO stock diluted with medium
Method in brief: as §1

[3] = target: Human serum albumin (HSA) (Homo sapiens, UniProt P02768); test: HSA tryptophan fluorescence quenching; format: binding; settings: HSA 10 μM, complex 10–100 μM
Method in brief: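 HSA (10 μM) in phosphate buffer (pH 7.4) received ten successive additions from an 8 mM DMSO stock of test compound, giving final 10–100 μM. Trp emission was recorded at room temperature, 300–450 nm, excitation 295 nm, 240 s after each addition. Compound, buffer and DMSO fluorescence were negligible. Data were fitted to F0/F = 1 + KSV[Q].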

[4] = system: human breast adenocarcinoma MDA-MB 231 cell line; test: Cytotoxicity, XTT assay, MDA-MB-231 cells; format: cell-based; settings: read-out: IC50 MDA-MB-231, 24h incubation
Method in brief: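 Cells kept adherent in DMEM with penicillin/streptomycin and 10% FBS (37°C, 5% CO2/[…]). Seeded at 5×10^3 cells/well in phenol red-free, antibiotic-free DMEM with 10% FBS and 2 mM L-glutamine, and grown 24 h. Test compound added at 0.1–50 μM final for 24 h. XTT added at 0.3 mg/mL final for 4 h, then A450 read. Survival is the treated/untreated absorbance ratio. IC50 given as mean (±SE) of three independent experiments, triplicate microcultures per concentration.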

[5] = system: non-tumorigenic human embryonic kidney cells HEK-293T; test: Cytotoxicity, XTT assay, HEK-293T cells; format: cell-based; settings: read-out: IC50 HEK-239T, 24h incubation
Method in brief: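 Cells were maintained in DMEM with 100 U/mL penicillin, 100 μg/mL streptomycin and 10% FBS, humidified, 37°C, 5% CO2/[…]. Seeding was 5×10^3 cells/well in phenol red-free, antibiotic-free DMEM with 10% FBS and 2 mM L-glutamine, grown 24 h. Test compound (final 0.1–50 μM) was given for 24 h or 48 h. XTT (final 0.3 mg/mL) ran 4 h, read at 450 nm. Survival was taken as treated/untreated absorbance. IC50 is mean ±SE of three experiments, triplicate microcultures.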

[6] = Stability in solution by 1H-NMR spectroscopy; format: physicochemical; settings: D2O, PBS-D2O or neat DMSO-d6
MDA-MB-231 cells = test: ApoTox-Glo Triplex assay; format: cell-based, human; settings: 10.7 μM, 24 h
[7] = system: human colon adenocarcinoma cell line HT-29; test: Cytotoxicity, MTT assay, HT-29 cells; format: cell-based; settings: read-out: IC50 HT-29, 24h incubation
Method in brief: as §1

Chain of Human serum albumin (HSA) (P02768 25-609): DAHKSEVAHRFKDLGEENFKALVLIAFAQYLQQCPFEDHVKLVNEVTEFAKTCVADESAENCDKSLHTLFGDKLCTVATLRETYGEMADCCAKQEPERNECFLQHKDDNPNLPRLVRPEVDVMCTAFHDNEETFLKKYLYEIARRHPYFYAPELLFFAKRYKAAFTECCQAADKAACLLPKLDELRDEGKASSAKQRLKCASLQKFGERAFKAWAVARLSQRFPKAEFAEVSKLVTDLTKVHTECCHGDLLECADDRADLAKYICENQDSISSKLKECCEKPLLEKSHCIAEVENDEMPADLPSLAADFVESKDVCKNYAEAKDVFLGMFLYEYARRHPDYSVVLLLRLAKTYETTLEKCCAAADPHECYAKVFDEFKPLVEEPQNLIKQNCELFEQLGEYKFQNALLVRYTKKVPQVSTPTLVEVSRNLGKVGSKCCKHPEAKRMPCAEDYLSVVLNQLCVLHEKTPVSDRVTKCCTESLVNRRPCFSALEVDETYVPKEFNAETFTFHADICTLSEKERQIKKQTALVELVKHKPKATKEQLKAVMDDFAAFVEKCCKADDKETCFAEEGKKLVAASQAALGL

In the case of Cc1ccc(C(C)C)cc1.[Cl][Ru]([Cl])[PH]12CN3CN(CN(C3)C1)C2 [RAPTA-C], the IC50 (bovine Capthesin B) is given as 2.5 µM.

In the case of Cc1ccccc1.[Cl][Ru]([Cl])[PH]12CN3CN(CN(C3)C1)C2 [RAPTA-T], the IC50 (bovine Capthesin B) is listed as 1.5 µM.

With N.N.[Cl][Pt][Cl] [cisplatin, cis-diamminedichloroplatinum (II), reference compound] the “effect on electrophoretic mobility of plasmid DNA” value (plasmid (pBR322) DNA; 37°C, 20 h, Tris/HCl buffer, drug/DNA ratio up to 2.0) was “both increase and decrease the mobility of the OC and the CCC forms”.

In the case of “G1-[[NCPh(o-N)Ru(η^6-p-cymene)Cl]Cl]4 [Compound 17]”, the IC50 [1] is reported as 6.9 ± 0.5 µM, the IC50 [2] is reported as 8.1 ± 0.4 µM and the “shape of Stern-Volmer plot F0/F versus [Q]” value [3] is reported as “positive deviation”. The “interaction with plasmid DNA at acidic, neutral and basic pH” value (plasmid (pBR322) DNA; metal/DNAbp ratio 2.0, pH 6, 7 and 8) was “do not interact with plasmid (pBR322) DNA”, the IC50 [4] was 6.1 ± 1 µM and the IC50 [5] was 10.7 µM. The “stability by 1H-NMR over 72 hours” value [6] was “did not observe changes”, the necrotic cells (MDA-MB-231 cells) was 27% and the “reduction of MDA-MB-231 viability” value (MDA-MB-231 cells) was “ca. 58%”. For the same compound, the “treated cells remaining viable” value (MDA-MB-231 cells) was 42%, the apoptotic cells (MDA-MB-231 cells; caspase-3/-7 activity) was 16% and the IC50 [7] was 5.6 ± 0.1 µM.

— PMC4863959 (Dalton transactions (Cambridge, England : 2003), 2016)
